What was measured:
Hek293 (Normal) = test: WST cell viability assay, Hek293 cells; type: cell-based; details: Homo sapiens, HEK293, 72 h, read-out: IC50 Hek293 (Normal)
AGS (G12D) = test: WST cell viability assay, AGS cells; type: cell-based; details: Homo sapiens, 72 h, read-out: IC50 AGS (G12D)
SNU1197 (G12D) = test: WST cell viability assay, SNU1197 cells; type: cell-based; details: 72 h, read-out: IC50 SNU1197 (G12D)
AsPC1 (G12D) = test: WST cell viability assay, AsPC1 cells; type: cell-based; details: Homo sapiens, ASPC1, 72 h, read-out: IC50 AsPC1 (G12D)
[1] = system: MKN1 (KRAS wild-type) cells; test: Annexin V-FITC/PI apoptosis detection assay, MKN1 cells; type: cell-based; details: MKN1, 0, 2.5, and 5 μM, 24 h, flow cytometry
In short: (§1)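 AGS or MKN1 cells were seeded at 3–5 × 10^5 cells/well in 6-well plates and grown overnight. They were treated with test compound at 0, 2.5 or 5 μM for 24 h. Cells were harvested, PBS-washed and resuspended in 1X binding buffer.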

[2] = system: pERK, pAKT, pS6, cleaved PARP in AGS cells; test: Immunoblotting of KRAS downstream signals and PARP, AGS cells; type: cell-based; details: 5 or 7.5 μM, 24 h
In short: (§2)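 Cells (3–5 × 10^5/well, 6-well plates) were grown overnight, then given DMSO or test compound at 5 or 7.5 μM for 24 h. Lysis was in RIPA with protease/phosphatase inhibitors, with BCA protein assay. Equal protein was run on 8–12% SDS-PAGE and transferred to nitrocellulose. Blots were blocked in 5% milk/TBST, probed overnight at 4 °C (ERK, pERK, AKT, pAKT, S6, pS6, PARP), then HRP secondary 1 h, ECL. Bands were normalised to β-actin (n = 2).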

AsPC1 tumor = test: In vivo antitumor efficacy study, AsPC1 xenograft; set-up: species or system female BALB/c nude mice; details: 15 mg/kg i.p. once daily for 14 days
In short: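 Female BALB/c nude mice (5–6 weeks) received 5.0 × 10^6 AsPC1 cells s.c. into the right hind flank in PBS. At tumour volume >100 mm3, mice were randomised to vehicle or test compound at 15 mg/kg i.p. once daily for 14 days (10% DMSO, 40% PEG300, 5% Tween-80, 45% saline; 200 μL/mouse). Tumours were measured by caliper thrice weekly and body weight twice weekly. TGI (%) = (1 − RTVtreatment/RTVcontrol) × 100, with RTV relative to day 0.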

[3] = biological target: KRAS-GTP (active KRAS) in MKN1 cells (Homo sapiens, UniProt P01116); test: GST-RBD pulldown assay, MKN1 cells; type: cell-based; details: MKN1, 5 or 7.5 μM, 24 h
In short: (§3)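 AGS or MKN1 cells were exposed to DMSO or test compound (0, 5, 7.5 μM) for 24 h and lysed in 1X passive lysis buffer. Lysate (400 μg protein) was incubated overnight with glutathione–GST-RBD to capture GTP-bound KRAS. Pulled-down protein was immunoblotted with anti-KRAS antibody, and band intensity was quantified (n = 2).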

[4] = system: KRAS downstream proteins, including PARP, in MKN1 cells; test: Immunoblotting of KRAS downstream signals and PARP, MKN1 cells; type: cell-based; details: MKN1, 5 or 7.5 μM, 24 h
In short: as §2

[5] = biological target: KRAS-GTP (active KRAS) in AGS cells (Homo sapiens, UniProt P01116, G12D); test: GST-RBD pulldown assay, AGS cells; type: cell-based; details: 5 or 7.5 μM, 24 h
In short: as §3

AGS cells = test: Annexin V-FITC/PI apoptosis detection assay, AGS cells; type: cell-based; details: AGS, 0, 2.5, and 5 μM, 24 h, flow cytometry
In short: as §1

IC50 (AGS (G12D)) [µM] | IC50 (SNU1197 (G12D)) [µM] | IC50 (AsPC1 (G12D)) [µM] | KRAS-GTP protein expression [3] | KRAS-GTP levels [5] | Compound | IC50 (Hek293 (Normal)) [µM] | apoptosis [1] | pERK, pAKT, and pS6 levels [2] | levels of cleaved PARP ([2]; versus DMSO-treated group) | body weight change during treatment (AsPC1 tumor) | TGI (tumor growth inhibition) (AsPC1 tumor; day 14) [%] | KRAS downstream proteins, including PARP, expression [4] | proportion of early (LR) and late apoptotic (UR) cells (AGS cells)
0.0065 | 0.037 | 0.062 |  |  | C#Cc1c(F)ccc2cc(O)cc(-c3ncc4c(N5CC6CCC(C5)N6)nc(OC[C@@]56CCCN5C[C@H](F)C6)nc4c3F)c12 [MRTX1133, reference compound] | 19.7 |  |  |  |  |  |  | 
3.2 ± 0.4 | 3.8 ± 0.8 | 5.9 ± 0.3 | no protein expression changes | significantly downregulated | Cl.c1ccc(CN(Cc2ccccc2)c2nc(N3CCC4(CC3)CNC4)c3ncn(Cc4ccccc4)c3n2)cc1 [PU1-1, N,N,9-tribenzyl-6-(2,7-diazaspiro[3.5]nonan-7-yl)-9H-purin-2-amine hydrogen chloride] | 9.2 ± 0.2 | did not show significant apoptosis | significantly decreased | significantly increased | no noticeable weight loss | 42 | no protein expression changes | increased
3.3 ± 0.6 |  | 10.9 ± 0.4 |  |  | Cc1nc(-c2ccc(Cl)cc2)nc(N2CCC3(CC2)CNC3)c1Cc1ccccc1 [PY1-2, 7-(5-benzyl-2-(4-chlorophenyl)-6-methylpyrimidin-4-yl)-2,7-diazaspiro[3.5]nonane, 2,2,2-trifluoroacetic acid] | 9.1 ± 0.7 |  |  |  |  |  |  | 

From PMC11015380 (Heliyon, 2024)
